From ChEMBL document CHEMBL2434966, “Novel N-4-piperazinyl-ciprofloxacin-chalcone hybrids: synthesis, physicochemical properties, anticancer and topoisomerase I and II inhibitory activity” (Eur J Med Chem, 2013)
≈ marks a conversion by molar mass, not a printed value.

Tests used:
[1] = Aqueous solubility of the compound at pH 6.9 by UV spectroscopic analysis; assay type: physicochemical; conditions: aqueous solution
How it was run: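 Excess solid (10 mg) shaken in buffer at pH 6.9 or 7.8, 37 °C. The filtrate was diluted into the linear calibration range and dissolved drug measured by UV absorbance at λmax 272 nm. Values are the average of at least three agreeing independent measurements.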

BT-549 = test: Growth inhibition of human BT549 cells after 48 hrs by sulforhodamine B assay; assay type: functional; conditions: BT-549, 48 h
How it was run: (§1)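 NCI 60-panel five-dose test at 10-fold dilutions, 10^-4 to 10^-8 M, with 48 h continuous exposure and SRB protein read-out. Percent growth derived from time-zero, untreated-control and treated absorbances. GI50 is the concentration where [(Ti-Tz)/(C-Tz)]×100 = 50. TGI is taken at Ti = Tz. LC50 is taken at [(Ti-Tz)/Tz]×100 = -50.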

UACC-62 = test: Growth inhibition of human UACC62 cells after 48 hrs by sulforhodamine B assay; assay type: functional; conditions: UACC-62, 48 h
How it was run: (§2)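 NCI 60-cell panel, five concentrations (10-fold dilutions, 0.01–100 µM), 48 h continuous exposure; SRB protein stain read spectrophotometrically. Percent growth from time-zero, untreated-control and treated absorbances. GI50 is the concentration giving 50% lower net protein increase than control. Values beyond the tested range are reported as more or less than the highest or lowest concentration.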

U-251 = test: Growth inhibition of human U251 cells after 48 hrs by sulforhodamine B assay; assay type: functional; conditions: U-251, 48 h; how it was run: as §2
NCI-H522 = test: Growth inhibition of human NCI-H522 cells after 48 hrs by sulforhodamine B assay; assay type: functional; conditions: NCI-H522, 48 h; for CC50: read-out: LC50 (the source's name)
How it was run: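 NCI five-dose screen on the full 60-cell-line panel. Cells were given 10-fold dilutions from 10^-4 to 10^-8 M with continuous 48 h exposure, and growth was read by SRB staining. Percent growth was taken from time-zero, control and treated absorbances. GI50, TGI and LC50 were then derived, the GI50 being the concentration that gives a 50% lower net protein increase than control.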

HOP-92 [2] = test: Growth inhibition of human HOP92 cells after 48 hrs by sulforhodamine B assay; assay type: functional; conditions: HOP-92, 48 h; how it was run: as §1
T47D = test: Growth inhibition of human T47D cells assessed as cell growth at 10^-5 M after 48 hrs by sulforhodamine B assay; assay type: functional; conditions: read-out: Activity
How it was run: (§3)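 NCI primary one-dose screen: single concentration of 10^-5 M added to culture, 48 h incubation, SRB protein-dye endpoint. Percent growth of treated cells measured spectrophotometrically against untreated controls.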

[3] = Growth inhibition of human Hs 578T cells assessed as cell growth at 10^-5 M after 48 hrs by sulforhodamine B assay; assay type: functional; conditions: read-out: Activity
How it was run: (§4)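 NCI 60-cell-line primary screen. Single concentration of 10^-5 M, 48 h incubation. End point by sulforhodamine B protein staining read spectrophotometrically. Reported as percent growth of treated cells relative to untreated control cells.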

OVCAR-4 = test: Growth inhibition of human OVCAR4 cells assessed as cell growth at 10^-5 M after 48 hrs by sulforhodamine B assay; assay type: functional; conditions: OVCAR-4, 48 h, read-out: Activity
How it was run: (§5)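 NCI 60-cell-line primary one-dose screen. Cells were exposed to a single 10^-5 M concentration for 48 h. The end point was sulforhodamine B protein staining, read spectrophotometrically. Results are reported as percent growth of treated cells relative to untreated control cells.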

IGROV-1 = test: Growth inhibition of human IGROV1 cells assessed as cell growth at 10^-5 M after 48 hrs by sulforhodamine B assay; assay type: functional; conditions: IGROV-1, 48 h, read-out: Activity; how it was run: as §4
SK-MEL-5 = test: Growth inhibition of human SK-MEL-5 cells assessed as cell growth at 10^-5 M after 48 hrs by sulforhodamine B assay; assay type: functional; conditions: SK-MEL-5, 48 h, read-out: Activity; how it was run: as §5
SK-MEL-28 = test: Growth inhibition of human SK-MEL-28 cells assessed as cell growth at 10^-5 M after 48 hrs by sulforhodamine B assay; assay type: functional; conditions: SK-MEL-28, 48 h, read-out: Activity; how it was run: as §5
SK-MEL-2 = test: Growth inhibition of human SK-MEL-2 cells assessed as cell growth at 10^-5 M after 48 hrs by sulforhodamine B assay; assay type: functional; conditions: SK-MEL-2, 48 h, read-out: Activity; how it was run: as §5
Malme-3M = test: Growth inhibition of human MALME-3M cells assessed as cell growth at 10^-5 M after 48 hrs by sulforhodamine B assay; assay type: functional; conditions: read-out: Activity; how it was run: as §4
SW-620 = test: Growth inhibition of human SW620 cells assessed as cell growth at 10^-5 M after 48 hrs by sulforhodamine B assay; assay type: functional; conditions: SW-620, 48 h, read-out: Activity; how it was run: as §3
HOP-92 [4] = test: Growth inhibition of human HOP92 cells assessed as cell growth at 10^-5 M after 48 hrs by sulforhodamine B assay; assay type: functional; conditions: HOP-92, 48 h, read-out: Activity; how it was run: as §4
A549 = test: Growth inhibition of human A549/ATCC cells assessed as cell growth at 10^-5 M after 48 hrs by sulforhodamine B assay; assay type: functional; conditions: A549, 48 h, read-out: Activity; how it was run: as §4

Row | SMILES | solubility [1] [µg/mL] | GI50 (BT-549) [nM] | LC50 (concentration giving 50% net cell kill) (BT-549) [µM] | TGI (BT-549) [nM] | GI50 (UACC-62) [nM] | LC50 (UACC-62) [µM] | TGI (UACC-62) [µM] | GI50 (U-251) [nM] | LC50 (concentration killing 50% of cells) (U-251) [µM] | TGI (U-251) [nM] | GI50 (NCI-H522) [nM] | TGI (NCI-H522) [µM] | CC50 (NCI-H522) [µM] | growth at 10 µM (T47D) [%] | growth at 10 µM [3] [%] | growth at 10 µM (OVCAR-4) [%] | growth at 10 µM (IGROV-1) [%] | growth at 10 µM (SK-MEL-5) [%] | growth at 10 µM (SK-MEL-28) [%] | growth at 10 µM (SK-MEL-2) [%] | further results
1 | O=C(CN1CCN(c2cc3c(cc2F)c(=O)c(C(=O)O)cn3C2CC2)CC1)Nc1ccc(C(=O)/C=C/c2ccccc2)cc1 | 2.73 (≈ 4.59 µM) | 3560 | > 100 | > 100000 | 3710 | > 100 | > 100 | 2920 | > 100 | > 100000 | 1700 | 7.78 | > 100 | 85.1 | 51.9 | 86.4 | 42.9 | 13.6 | 85.7 | 53.7 | GI50 (HOP-92 [2]): 430 nM; TGI (HOP-92 [2]): 3.82 µM; CC50 (HOP-92 [2]; read-out: LC50 (the source's name)): > 100 µM; growth at 10 µM (Malme-3M): 51%; growth at 10 µM (SW-620): 41%; growth at 10 µM (HOP-92 [4]): 14.9%; growth at 10 µM (A549): 4.12%
2 | COc1cc(/C=C/C(=O)c2ccc(NC(=O)CN3CCN(c4cc5c(cc4F)c(=O)c(C(=O)O)cn5C4CC4)CC3)cc2)cc(OC)c1OC | 2.13 (≈ 3.11 µM) | 300 | 6.98 | 1170 | 800 | 27.9 | 3.63 | 330 | 12.9 | 1290 | 660 | 3.19 | 17.9 | 17.6 | 76.8 | 16.4 | -1.19 | -42.9 | 34 | 30 | growth at 10 µM (Malme-3M): 31.4%; growth at 10 µM (SW-620): 6.38%; growth at 10 µM (HOP-92 [4]): -1.75%; growth at 10 µM (A549): -19.2%
